According to publication PMC5094435 (Saudi Pharmaceutical Journal : SPJ, 2015):
In brackets after ≈: the same amount, converted by molar mass.

How the values were obtained:
Aspergillus niger = test: Antifungal activity; type: cell-based; details: read-out: MIC, A. niger
Outline: (§1)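 Run by the poison food technique against Aspergillus niger and Aspergillus flavus. Fluconazole was the reference drug.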

[1] = tested on: Escherichia coli (MTCC 1652); test: Antibacterial activity; type: cell-based; details: for MIC, E. coli: E. coli (MTCC 1652); for MIC: Escherichia coli, MTCC1652, read-out: MIC, E. coli
Outline: (§2)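 Screened by a standard method against S. aureus MTCC 96, B. subtilis MTCC 121, E. coli MTCC 1652 and P. aeruginosa MTCC 741. Ciprofloxacin was the reference antibiotic. Only compounds active at 100 μg/mL went on to MIC determination.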

[2] = tested on: Staphylococcus aureus (MTCC 96); test: Antibacterial activity; type: cell-based; details: MTCC96, read-out: MIC, S. aureus
Outline: as §2

Aspergillus flavus = test: Antifungal activity; type: cell-based; details: read-out: MIC, A. flavus
Outline: as §1

[3] = tested on: Bacillus subtilis (MTCC 121); test: Antibacterial activity; type: cell-based; details: MTCC121, read-out: MIC, B. subtilis
Outline: as §2

[4] = tested on: Pseudomonas aeruginosa (MTCC 741); test: Antibacterial activity; type: cell-based; details: for MIC, P. aeruginosa: P. aeruginosa (MTCC 741); for MIC: Pseudomonas aeruginosa, MTCC741, read-out: MIC, P. aeruginosa
Outline: as §2

[5] = tested on: carrageenan induced edema; test: Anti-inflammatory activity, carrageenan induced rat paw edema; type: in vivo, Wistar rats; details: inhibition of edema, rats
Outline: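 Used the Winter et al. paw oedema method in Wistar rats of either sex (160–200 g), housed six per cage and acclimatised 48 h. Percent inhibition of oedema was calculated at 1, 2, 3 and 4 h. Diclofenac served as the standard drug.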

Compound	MIC (Aspergillus niger) [µg/mL]	MIC, E. coli [1]	MIC [1] [µg/mL]	MIC [2] [µg/mL]	MIC (Aspergillus flavus) [µg/mL]	MIC [3] [µg/mL]	MIC, P. aeruginosa [4]	MIC [4] [µg/mL]	% Inhibition ± SEM After 1 h [5]	% Inhibition ± SEM After 2 h [5]	% Inhibition ± SEM After 3 h [5] [%]	% Inhibition ± SEM After 4 h [5]
O=C1OC(c2ccc3ccccc3c2)=CC1=Cc1cc2ccccc2nc1Cl [Compound 5a, 3-[(2-Chloroquinolin-3-yl)methylene]-5-(naphthalene-2-yl)furan-2(3H)-one]	50 (≈ 130 µM)	did not show any inhibition	> 100	50 (≈ 130 µM)	> 100	50 (≈ 130 µM)	did not show any inhibition	> 100	67 ± 0.14^∗∗ %	62 ± 0.11^∗∗ %	46 ± 0.26	57 ± 0.27^∗∗ %
Cc1ccc2nc(Cl)c(C=C3C=C(c4ccc5ccccc5c4)OC3=O)cc2c1 [Compound 5c, 3-[(2-Chloro-6-methylquinolin-3-yl)methylene]-5-(naphthalene-2-yl)furan-2(3H)-one]	50 (≈ 126 µM)	did not show any inhibition	> 100	25 (≈ 62.8 µM)	> 100	50 (≈ 126 µM)	did not show any inhibition	> 100	69 ± 0.12^∗∗ %	66 ± 0.25^∗∗ %	47 ± 0.17	59 ± 0.12^∗∗ %
O=C1OC(c2ccc(-c3ccccc3)cc2)=CC1=Cc1cc2ccccc2nc1Cl [Compound 5e, 3-[(2-Chloroquinolin-3-yl)methylene]-5-(biphenyl-4-yl)furan-2(3H)-one]	25 (≈ 61 µM)		> 100	25 (≈ 61 µM)	50 (≈ 122 µM)	50 (≈ 122 µM)		> 100	63 ± 0.09^∗ %	60 ± 0.22^∗∗ %	53 ± 0.18	59 ± 0.12^∗∗ %
O=C1OC(c2ccc(-c3ccccc3)cc2)=CC1=Cc1cc2cc(Cl)ccc2nc1Cl [Compound 5f, 3-[(2,6-Dichloroquinolin-3-yl)methylene]-5-(biphenyl-4-yl)furan-2(3H)-one]	25 (≈ 56.3 µM)		50 (≈ 113 µM)	12.5 (≈ 28.1 µM)	25 (≈ 56.3 µM)	25 (≈ 56.3 µM)		> 100	63 ± 0.13^∗∗ %	58 ± 0.21^∗∗ %	53 ± 0.17	58 ± 0.12^∗∗ %
Cc1ccc2nc(Cl)c(C=C3C=C(c4ccc(-c5ccccc5)cc4)OC3=O)cc2c1 [Compound 5g, 3-[(2-Chloro-6-methylquinolin-3-yl)methylene]-5-(biphenyl-4-yl)furan-2(3H)-one]	50 (≈ 118 µM)	did not show any inhibition	> 100	25 (≈ 59 µM)	50 (≈ 118 µM)	50 (≈ 118 µM)	did not show any inhibition	> 100	67 ± 0.12^∗∗ %	62 ± 0.11^∗∗ %	46 ± 0.33	56 ± 0.06^∗∗ %
O=C1NC(c2ccc3ccccc3c2)=CC1=Cc1cc2ccccc2nc1Cl [Compound 6a, 3-[(2-Chloroquinolin-3-yl)methylene]-5-(naphthalene-2-yl)-1H-pyrrol-2(3H)-one]	25 (≈ 65.3 µM)		> 100	25 (≈ 65.3 µM)	25 (≈ 65.3 µM)	25 (≈ 65.3 µM)		50 (≈ 131 µM)	64 ± 0.06^∗ %	53 ± 0.18^∗∗ %	49 ± 0.10	36 ± 0.32%
Cc1ccc2nc(Cl)c(C=C3C=C(c4ccc5ccccc5c4)NC3=O)cc2c1 [Compound 6c, 3-[(2-Chloro-6-methylquinolin-3-yl)methylene]-5-(naphthalene-2-yl)-1H-pyrrol-2(3H)-one]	25 (≈ 63 µM)		> 100	12.5 (≈ 31.5 µM)	12.5 (≈ 31.5 µM)	12.5 (≈ 31.5 µM)		50 (≈ 126 µM)	32 ± 0.02%	55 ± 0.22^∗∗ %	47 ± 0.24	42 ± 0.20%
O=C1NC(c2ccc3ccccc3c2)=CC1=Cc1cc2cc([N+](=O)[O-])ccc2nc1Cl [Compound 6d, 3-[(2-Chloro-6-nitroquinolin-3-yl)methylene]-5-(naphthalene-2-yl)-1H-pyrrol-2(3H)-one]	6.25 (≈ 14.6 µM)		12.5 (≈ 29.2 µM)	6.25 (≈ 14.6 µM)	12.5 (≈ 29.2 µM)	6.25 (≈ 14.6 µM)		12.5 (≈ 29.2 µM)	58 ± 0.25^∗ %	60 ± 0.22^∗∗ %	29 ± 0.16	48 ± 0.15^∗ %
O=C1NC(c2ccc(-c3ccccc3)cc2)=CC1=Cc1cc2ccccc2nc1Cl [Compound 6e, 3-[(2-Chloroquinolin-3-yl)methylene]-5-(biphenyl-4-yl)-1H-pyrrol-2(3H)-one]	50 (≈ 122 µM)		> 100	12.5 (≈ 30.6 µM)	25 (≈ 61.1 µM)	50 (≈ 122 µM)		50 (≈ 122 µM)	38 ± 0.21%	48 ± 0.21^∗∗ %	44 ± 0.33	35 ± 0.32%
O=C1NC(c2ccc(-c3ccccc3)cc2)=CC1=Cc1cc2cc(Cl)ccc2nc1Cl [Compound 6f, 3-[(2,6-Dichloroquinolin-3-yl)methylene]-5-(biphenyl-4-yl)-1H-pyrrol-2(3H)-one]	6.25 (≈ 14.1 µM)		50 (≈ 113 µM)	6.25 (≈ 14.1 µM)	12.5 (≈ 28.2 µM)	6.25 (≈ 14.1 µM)		25 (≈ 56.4 µM)	48 ± 0.13%	63 ± 0.27^∗∗ %	25 ± 0.34	42 ± 0.20%
Cc1ccc2nc(Cl)c(C=C3C=C(c4ccc(-c5ccccc5)cc4)NC3=O)cc2c1 [Compound 6g, 3-[(2-Chloro-6-methylquinolin-3-yl)methylene]-5-(biphenyl-4-yl)-1H-pyrrol-2(3H)-one]	25 (≈ 59.1 µM)		50 (≈ 118 µM)	25 (≈ 59.1 µM)	12.5 (≈ 29.6 µM)	12.5 (≈ 29.6 µM)		50 (≈ 118 µM)	52 ± 0.08^∗ %	48 ± 0.24^∗∗ %	25 ± 0.17	36 ± 0.19%
O=C1NC(c2ccc(-c3ccccc3)cc2)=CC1=Cc1cc2cc([N+](=O)[O-])ccc2nc1Cl [Compound 6h, 3-[(2-Chloro-6-nitroquinolin-3-yl)methylene]-5-(biphenyl-4-yl)-1H-pyrrol-2(3H)-one]	25 (≈ 55.1 µM)		25 (≈ 55.1 µM)	6.25 (≈ 13.8 µM)	25 (≈ 55.1 µM)	12.5 (≈ 27.5 µM)		25 (≈ 55.1 µM)	58 ± 0.19^∗ %	58 ± 0.05^∗∗ %	50 ± 0.18	48 ± 0.15^∗ %
O=C(O)c1cn(C2CC2)c2cc(N3CCNCC3)c(F)cc2c1=O [Standard-1, Ciprofloxacin, reference compound]			6.25 (≈ 18.9 µM)	6.25 (≈ 18.9 µM)				6.25 (≈ 18.9 µM)				
OC(Cn1cncn1)(Cn1cncn1)c1ccc(F)cc1F [Standard-2, Fluconazole, reference compound]	6.25 (≈ 20.4 µM)				6.25 (≈ 20.4 µM)	6.25 (≈ 20.4 µM)						
